These results are taken from ChEMBL document CHEMBL1268841, “Synthesis and antifungal activity of benzofuran-5-ols” (2010).

Each structure is given as a SMILES string. In brackets after ≈: the same amount, converted by molar mass.

What all share (format): functional
One assay deals with Candida tropicalis. Briefly: Antifungal activity against Candida tropicalis KCCM 50662 after 1 day. Particulars: KCCM 50662, 24 h. The method, boiled down: (§1)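 MIC found by twofold broth dilution in modified Sabouraud dextrose broth. Approximately 1 × 10⁵ cells/mL inoculated. Final agent concentrations ranged from 0.2 to 50.0, compared against fluconazole and 5-fluorocytosine. Read after 1 day at 37 °C.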

Another assay has as its system Candida albicans. Briefly: Antifungal activity against Candida albicans KCCM 50235 after 1 day. Particulars: KCCM 50235, 24 h. The method, boiled down:
as §1

The subject of the next assay is Cryptococcus neoformans. Briefly: Antifungal activity against Cryptococcus neoformans KCCM 50564 after 1 day. Particulars: KCCM 50564, 24 h. In a few lines: as §1
In a further assay the test system is Pichia kudriavzevii. The experiment in a line: Antifungal activity against Candida krusei KCCM 11655 after 1 day. Particulars: KCCM 11655, 24 h. In a few lines: as §1
Another assay has as its system Aspergillus flavus. The experiment in a line: Antifungal activity against Aspergillus flavus KCCM 11899 after 2 days. Particulars: KCCM 11899, 48 h. In a few lines:
(§2)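 Twofold broth dilution in modified Sabouraud dextrose broth. Inoculum about 1 × 10⁵ cells/mL. Agents tested at final concentrations of 0.2 to 50.0, with fluconazole and 5-fluorocytosine as standards.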

The test system of another assay is Aspergillus niger. Briefly: Antifungal activity against Aspergillus niger KCTC 1231 after 2 days. Particulars: KCTC 1231, 48 h. In a few lines: as §2

For `COC(=O)c1c(N)oc2c(C)c(C)c(O)cc12`, the MIC in the assay on Candida tropicalis turned out to be 50 µg/mL (≈ 213 µM); against Candida albicans it was 50 µg/mL (≈ 213 µM); against Cryptococcus neoformans it was 25 µg/mL (≈ 106 µM); with Pichia kudriavzevii it was 25 µg/mL (≈ 106 µM); against Aspergillus flavus it was 25 µg/mL (≈ 106 µM); against Aspergillus niger it was 6.3 µg/mL (≈ 26.8 µM).
Regarding `COC(=O)c1c(N)oc2cc(C)c(O)cc12`, the MIC was found to be 25 µg/mL (≈ 113 µM) against Candida tropicalis; 25 µg/mL (≈ 113 µM) with Candida albicans; 12.5 µg/mL (≈ 56.5 µM) in the assay on Cryptococcus neoformans; 3.2 µg/mL (≈ 14.5 µM) in the assay with Pichia kudriavzevii; 25 µg/mL (≈ 113 µM) with Aspergillus flavus; 12.5 µg/mL (≈ 56.5 µM) in the assay with Aspergillus niger.
With `COC(=O)c1c(N)oc2ccc(O)cc12`, the MIC in the assay on Candida tropicalis is 3.2 µg/mL (≈ 15.4 µM); against Candida albicans, 1.6 µg/mL (≈ 7.72 µM); against Cryptococcus neoformans, 12.5 µg/mL (≈ 60.3 µM); against Pichia kudriavzevii, 6.3 µg/mL (≈ 30.4 µM); against Aspergillus flavus, 12.5 µg/mL (≈ 60.3 µM); against Aspergillus niger, 3.2 µg/mL (≈ 15.4 µM).
Take `CCOC(=O)c1c(N)oc2ccc(O)cc12`: the MIC against Candida tropicalis was 3.2 µg/mL (≈ 14.5 µM); against Candida albicans, 1.6 µg/mL (≈ 7.23 µM); in the assay on Cryptococcus neoformans, 12.5 µg/mL (≈ 56.5 µM); against Pichia kudriavzevii it was 12.5 µg/mL (≈ 56.5 µM); against Aspergillus flavus, 6.3 µg/mL (≈ 28.5 µM); against Aspergillus niger, 3.2 µg/mL (≈ 14.5 µM).
Consider `COC(=O)c1c(N)oc2cc(Cl)c(O)cc12`, for which the MIC against Candida tropicalis was determined as 12.5 µg/mL (≈ 51.7 µM); against Candida albicans, 25 µg/mL (≈ 103 µM); against Cryptococcus neoformans, 12.5 µg/mL (≈ 51.7 µM); against Pichia kudriavzevii it was 25 µg/mL (≈ 103 µM); in the assay on Aspergillus flavus it was 6.3 µg/mL (≈ 26.1 µM); with Aspergillus niger, 6.3 µg/mL (≈ 26.1 µM).
Regarding `CCOC(=O)c1c(N)oc2cc(Cl)c(O)cc12`, the MIC with Candida tropicalis stood at 12.5 µg/mL (≈ 48.9 µM); against Candida albicans, 12.5 µg/mL (≈ 48.9 µM); with Cryptococcus neoformans, 50 µg/mL (≈ 196 µM); in the assay on Pichia kudriavzevii, 25 µg/mL (≈ 97.8 µM); with Aspergillus flavus it was 12.5 µg/mL (≈ 48.9 µM); in the assay with Aspergillus niger, 25 µg/mL (≈ 97.8 µM).
Turning to `CCOC(=O)c1c(N)oc2c(C)cc(O)c(C)c12`, the MIC worked out at 6.3 µg/mL (≈ 25.3 µM) against Candida tropicalis; 6.3 µg/mL (≈ 25.3 µM) in the assay with Candida albicans; 12.5 µg/mL (≈ 50.1 µM) against Cryptococcus neoformans; 3.2 µg/mL (≈ 12.8 µM) in the assay with Pichia kudriavzevii; 12.5 µg/mL (≈ 50.1 µM) in the assay on Aspergillus flavus; 12.5 µg/mL (≈ 50.1 µM) against Aspergillus niger.
Regarding `Cc1cc2oc(N)c(C#N)c2cc1O`, the minimum inhibitory concentration (MIC) with Candida tropicalis is more than 50 µg/mL; against Candida albicans, 50 µg/mL (≈ 266 µM); against Cryptococcus neoformans it was 3.2 µg/mL (≈ 17 µM); against Pichia kudriavzevii, 0.8 µg/mL (≈ 4.25 µM); in the assay on Aspergillus flavus it was 12.5 µg/mL (≈ 66.4 µM); against Aspergillus niger, more than 50 µg/mL.
Turning to `N#Cc1c(N)oc2ccc(O)cc12`, the MIC with Candida tropicalis was found to be 6.3 µg/mL (≈ 36.2 µM); in the assay on Candida albicans it was 12.5 µg/mL (≈ 71.8 µM); in the assay on Cryptococcus neoformans, 12.5 µg/mL (≈ 71.8 µM); in the assay on Pichia kudriavzevii, 25 µg/mL (≈ 144 µM); with Aspergillus flavus, 12.5 µg/mL (≈ 71.8 µM); in the assay on Aspergillus niger it was 6.3 µg/mL (≈ 36.2 µM).
As for `Cc1c(O)ccc(O)c1C`, the MIC against Candida tropicalis was more than 50 µg/mL; in the assay with Candida albicans it was 50 µg/mL (≈ 362 µM); in the assay on Cryptococcus neoformans, 12.5 µg/mL (≈ 90.5 µM); in the assay on Pichia kudriavzevii, 25 µg/mL (≈ 181 µM); against Aspergillus flavus it was 12.5 µg/mL (≈ 90.5 µM); against Aspergillus niger, 50 µg/mL (≈ 362 µM).
In the case of `COC(=O)c1c(N)oc2c(C)c(C)c(O)c(Sc3ccccc3)c12`, the MIC was determined as 25 µg/mL (≈ 72.8 µM) against Candida tropicalis; 25 µg/mL (≈ 72.8 µM) in the assay on Candida albicans; 1.6 µg/mL (≈ 4.66 µM) with Cryptococcus neoformans; 6.3 µg/mL (≈ 18.3 µM) with Pichia kudriavzevii; 25 µg/mL (≈ 72.8 µM) against Aspergillus flavus; 12.5 µg/mL (≈ 36.4 µM) in the assay on Aspergillus niger.
`COC(=O)c1c(N)oc2c(C)c(C)c(O)c(Sc3ccc(C)cc3)c12`: the MIC came out at 25 µg/mL (≈ 69.9 µM) in the assay on Candida tropicalis; 25 µg/mL (≈ 69.9 µM) against Candida albicans; 6.3 µg/mL (≈ 17.6 µM) in the assay on Cryptococcus neoformans; 3.2 µg/mL (≈ 8.95 µM) with Pichia kudriavzevii; 25 µg/mL (≈ 69.9 µM) in the assay on Aspergillus flavus; 25 µg/mL (≈ 69.9 µM) against Aspergillus niger.
Take `COC(=O)c1c(N)oc2c(C)c(C)c(O)c(Sc3ccc(C)c(C)c3)c12`: the minimal inhibitory concentration (MIC) amounted to 25 µg/mL (≈ 67.3 µM) in the assay with Candida tropicalis; 25 µg/mL (≈ 67.3 µM) against Candida albicans; 1.6 µg/mL (≈ 4.31 µM) with Cryptococcus neoformans; 3.2 µg/mL (≈ 8.61 µM) in the assay on Pichia kudriavzevii; 3.2 µg/mL (≈ 8.61 µM) in the assay on Aspergillus flavus; 12.5 µg/mL (≈ 33.7 µM) in the assay with Aspergillus niger.
As for `COC(=O)c1c(N)oc2c(C)c(C)c(O)c(Sc3cccc(F)c3)c12`, the MIC is 50 µg/mL (≈ 138 µM) in the assay on Candida tropicalis; more than 50 µg/mL against Candida albicans; 6.3 µg/mL (≈ 17.4 µM) in the assay with Cryptococcus neoformans; 25 µg/mL (≈ 69.2 µM) with Pichia kudriavzevii; 3.2 µg/mL (≈ 8.85 µM) in the assay with Aspergillus flavus; 1.6 µg/mL (≈ 4.43 µM) with Aspergillus niger.
For `COC(=O)c1c(N)oc2c(C)c(C)c(O)c(Sc3cccc(C)c3)c12`, the MIC in the assay on Candida tropicalis is more than 50 µg/mL; in the assay on Candida albicans it was more than 50 µg/mL; in the assay on Cryptococcus neoformans it was 1.6 µg/mL (≈ 4.48 µM); with Pichia kudriavzevii, more than 50 µg/mL; against Aspergillus flavus it was more than 50 µg/mL; against Aspergillus niger, more than 50 µg/mL.
On to `COC(=O)C(C#N)C1=C(Cl)C(=O)C(C)=C(C)C1=O` (stereo not drawn), for which the MIC against Candida tropicalis stood at 50 µg/mL (≈ 187 µM); with Candida albicans, 50 µg/mL (≈ 187 µM); against Cryptococcus neoformans it was 6.3 µg/mL (≈ 23.5 µM); with Pichia kudriavzevii it was 25 µg/mL (≈ 93.4 µM); in the assay on Aspergillus flavus, 12.5 µg/mL (≈ 46.7 µM); in the assay with Aspergillus niger it was 25 µg/mL (≈ 93.4 µM).
For the compound `OC(Cn1cncn1)(Cn1cncn1)c1ccc(F)cc1F` [FLUCONAZOLE], the minimal inhibitory concentration (MIC) with Candida tropicalis worked out at 6.3 µg/mL (≈ 20.6 µM); in the assay on Candida albicans, 50 µg/mL (≈ 163 µM); against Cryptococcus neoformans it was 6.3 µg/mL (≈ 20.6 µM); in the assay with Pichia kudriavzevii it was 12.5 µg/mL (≈ 40.8 µM); against Aspergillus flavus, 25 µg/mL (≈ 81.6 µM); against Aspergillus niger, 12.5 µg/mL (≈ 40.8 µM).
Take `Nc1nc(=O)[nH]cc1F` [FLUCYTOSINE]: the MIC against Candida tropicalis came out at 6.3 µg/mL (≈ 48.8 µM); in the assay with Candida albicans, 6.3 µg/mL (≈ 48.8 µM); in the assay on Cryptococcus neoformans it was 12.5 µg/mL (≈ 96.8 µM); against Pichia kudriavzevii, 12.5 µg/mL (≈ 96.8 µM); with Aspergillus flavus, 6.3 µg/mL (≈ 48.8 µM); with Aspergillus niger, 12.5 µg/mL (≈ 96.8 µM).

The term MIC denotes the lowest concentration found to suppress growth. Read a high MIC as a less susceptible organism.
